According to publication PMC2881163 (The journal of physical chemistry. B, 2010):
Values belong to the substance of their own block, whether it stands above or below them.

Key:
[1] = Dynamic light scattering of aqueous solutions; format: physicochemical; conditions: 25 °C; for z-average diameter of micelles: DLS cumulant analysis, water, concentrations above the CMC, mean ± SD
How it was run: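 He-Ne laser (632.8 nm) with backscatter detection at 173°, 25 °C, using water viscosity 0.8937 cP and refractive index 1.333. Samples diluted from stock in Milli-Q water and filtered (0.02 μm). Solvent scattering was subtracted and plotted against concentration, with the inflection taken as the CMC. Triton X-100 served as positive control and a non-amphiphilic peptide as negative control. Triplicate samples were each read three times. Z-average came from a single-exponential cumulant fit and size distribution from a multi-exponential fit.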

mice = conditions: cited from earlier work
[2] = Surface tension, Du Nouy ring tensiometer; format: physicochemical; conditions: aqueous solution, 25 °C; for surface tension: at 10 mM, triplicate solutions
How it was run: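 Test compound solutions were equilibrated to 25 °C. The ring was immersed 5 mm below the surface, then retracted automatically at 5 mm/min. Between measurements the ring was rinsed with water and ethanol and flamed. Solutions were prepared in triplicate.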

[3] = cited from earlier work
[4] = Stability of CMS in solution; format: physicochemical; conditions: 0.9% saline, 25 °C, over 120 hr
[5] = low, clinically relevant concentrations; cited from earlier work

Substance: Colistin
z-average diameter of micelles [1]: 2.07 ± 0.3 nm
LD50 (mice): 217.7 mg/kg
interfacial tension after the CMC [2]: approximately 40 dynes/cm
surface tension [2]: 35–40 mN/m

z-average diameter of micelles [1]: 8.17 ± 0.59 nm
Substance: Triton X-100

Substance: colistin methanesulfonate [CMS]
z-average diameter of micelles [1]: ~1.98 ± 0.36 nm
conversion of CMS to colistin in buffer solutions in vitro ([3]; <100 μg/mL at 37 °C): rapid
stability of concentrated CMS solutions with respect to formation of colistin ([3]; >70 mg/mL, relevant to commercial pharmaceutical formulations): stable for extended periods
LD50 (mice): 5.43 mg/kg
surface tension [2]: 35–40 mN/m
conversion of CMS to colistin, initial concentration 0.052 mM ([4]; n = 3, HPLC of colistin formed): Rapid conversion
conversion of CMS to colistin, initial concentration 0.52 mM ([4]; n = 3, HPLC of colistin formed): Less rapid conversion
degradation of CMS, initial concentration 5.2 mM ([4]; n = 3, well above the CMC): negligible
degradation of CMS, initial concentration 52 mM ([4]; n = 3, well above the CMC): negligible
conversion of CMS to colistin in plasma and urine in vivo [5]: rapid

light scattering above that of water ([1]; DLS, up to 20 mM, no reliable size data could be obtained): negligible
Substance: polymyxin B nonapeptide hydrochloride [PMBN]
